Measured values of several laboratories.
Lines come from different studies, so protocols differ.
Target: Eukaryotic elongation factor 2 kinase (EEF2K, Homo sapiens, UniProt O00418)

Cn1c2c(c3ccc(Cl)c(Cl)c31)C(C#N)C(C)(C)NC2=O (stereo not shown)
ΔTm (thermal stability, DSF; 10 µM): -0.5 °C

CN1CC(Oc2cnc(C#N)cc2-c2ccn3nc(NC(=O)C4CC4)cc3c2)C1
inhibition (enzyme activity, inhibitor; 1 µM): 9%

CCN(CC)CCNC(=O)c1c(C)[nH]c(/C=C2\C(=O)Nc3ccc(F)cc32)c1C
inhibition (enzyme activity, inhibitor; 10 µM): -4%

Cn1c2c(c3ccc(Cl)c(Cl)c31)C(C#N)C1(CCCC1)NC2=O (stereo not shown)
ΔTm (thermal stability, DSF; 10 µM): 0 °C

CC(C)(C)c1nc2c(s1)c1nc(N)ncc1c1ccc(NS(=O)(=O)c3c(F)cccc3F)c(F)c12
remaining activity (enzyme activity, inhibitor, radiometric; 1 µM): 88%

COc1cc(Nc2cnc(C#N)c(O[C@H](C)CN(C)C)n2)ncc1-c1cnn(C)c1
remaining activity (enzyme activity, inhibitor, radiometric; 10 µM): 87%

CCN(CC)c1ccc(C2=NNC(=O)CC2C)cc1[N+](=O)[O-] (stereo not shown)
remaining activity (enzyme activity, inhibitor; 10 µM): 95%

COc1cc2nccc(Oc3ccc(NC(=O)c4c5n(n(-c6ccc(F)cc6)c4=O)CCCC5)cc3)c2cc1OC
inhibition (enzyme activity, inhibitor; 0.1 µM): 8%

Oc1cccc(-c2nc(N3CCOCC3)c3oc4ncccc4c3n2)c1
remaining activity (enzyme activity, inhibitor; 10 µM): 99%

Cc1ccc(Nc2nccc(N(C)c3ccc4c(C)n(C)nc4c3)n2)cc1S(N)(=O)=O
inhibition (enzyme activity, inhibitor; 0.3 µM): -7%

Cn1c2c(Cl)c(Cl)ccc2c2cc[nH]c(=O)c21
ΔTm (thermal stability, DSF; 10 µM): -0.3 °C

Nc1nc(Nc2ccccc2)sc1C(=O)c1c(F)cccc1F
remaining activity (enzyme activity, inhibitor; 10 µM): 95%

FC(F)(F)Oc1cccc(-c2cnc3ccc(-c4ccncc4)nn23)c1
activity vs control (enzyme activity, inhibitor, radiometric; 5 µM): 98%

CC(C)c1ccc(NC(=O)c2cccs2)c(-c2nc3ccccc3[nH]c2=O)c1
activity vs control (enzyme activity, inhibitor; 1 µM): 113%

CCN1CCN(Cc2ccc(NC(=O)c3ccc(C)c(Oc4ccnc5[nH]ccc45)c3)cc2C(F)(F)F)CC1
inhibition (target engagement in cells, inhibitor, chemoproteomics; A-375; 5 µM): -27.8%

COc1cc2ncnc(Nc3ccc(Oc4ccccc4)cc3C)c2cc1OC
inhibition (enzyme activity, inhibitor; 1 µM): 2%
